Test results taken from publication PMC9303465 (Hematological Oncology, 2022).

Assay: Population PK analysis of venetoclax in AML patients
Type: in vivo
Outline: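 Plasma PK data were pooled from five studies: 771 R/R or treatment-naïve AML patients given ≥1 dose, with daily ramp-up to 400–1200 mg QD. Fitted by nonlinear mixed-effects modelling (FOCE-INT), using a prior CLL/SLL/NHL/healthy-volunteer model as informative priors. Race, azacitidine, decitabine and LDAC were tested stepwise (forward α=0.01, backward α=0.001) as multiplicative factors on CL/F, Vd/F and bioavailability. Validated by pcVPC (500 replicates); AUCss was taken from the planned dose.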

Median exposure (AUCss) at 400 mg venetoclax (Asian patients): 1.85 µg·days/mL | higher relative bioavailability in Asian than non‐Asian patients (Asian vs non-Asian AML patients): 67% | Median exposure (AUCss) at 400 mg venetoclax (Non‐Asian patients): 1.11 µg·days/mL | effect of co-administration on venetoclax CL/F (P‐gp inhibitors, mild CYP3A inhibitors, azacitidine, decitabine, or LDAC): no effect | increase of venetoclax Vd/F with azacitidine (azacitidine co-administration): 24% | decrease of venetoclax CL/F by moderate CYP3A inhibitors (co-administered moderate CYP3A inhibitors): 19% | decrease of venetoclax CL/F by strong CYP3A inhibitors (co-administered strong CYP3A inhibitors): 83%
Compound: CC1(C)CCC(CN2CCN(c3ccc(C(=O)NS(=O)(=O)c4ccc(NCC5CCOCC5)c([N+](=O)[O-])c4)c(Oc4cnc5[nH]ccc5c4)c3)CC2)=C(c2ccc(Cl)cc2)C1 [Venetoclax]
effect of covariates on venetoclax exposure (sex, mild to moderate hepatic impairment, mild to severe renal impairment, age, body weight): did not appear to have any effect
